Experimental data published in publication PMC12095820 (Scientific Reports, 2025).

Key:
LN-18 = experiment: Antiproliferative MTT assay, 2D cell culture; assay type: cell-based; conditions: Homo sapiens, LN-18, 48 h, read-out: IC50 LN-18
Method in brief: (§1)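 LN-18 and U373 cells were grown in phenol-red-free DMEM with 5% FBS and amino acids at 37 °C, 5% CO2. Cells (1 x 10³ per well) adhered 24 h, then were exposed 48 h to 0–140 µM compound, with 0.1% DMSO as vehicle. MTT (2.5 mg/mL in phenol-red-free medium) was applied 1 h at 37 °C. Plates were read at 540 nm after DMSO solubilisation and normalised to vehicle. Statistics: one-way ANOVA with Tukey.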

Forced stability test = assay type: physicochemical; conditions: for Percentage degradation, Thermal: 50 °C; for Percentage degradation, Thermal / Percentage degradation, Acid / Percentage degradation, Basic / Percentage degradation, Luminous: 24 h; for Percentage degradation, Oxidative: H2O2 3%, 1 h; for Percentage degradation, Acid: HCl 0.1 N; for Percentage degradation, Basic: NaOH 0.1 N; for Percentage degradation, Luminous: Sunlight
Method in brief: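 Compound stock (1 mL) was placed in a 5 mL volumetric flask for each stress. Acid and base arms used 1 mL of 0.1 N HCl or 0.1 N NaOH for 24 h, then were neutralised with the opposite reagent. Oxidative stress used 3.0% H2O2. For heat (50 °C oven, 24 h) and sunlight exposure (24 h), stock was diluted to volume in mobile phase in capped vials. Degradation was assessed chromatographically.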

Gli4 cells [1] = experiment: MTT assay, Gli4 in differentiation medium, flat bottom plate; assay type: cell-based, human; conditions: flat bottom, 0, 1 and 10 µM, compared to G-15
Method in brief: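 Gli4 cells (4000 per well) were seeded in differentiation medium in flat-bottom wells treated with laminin/lysine. Compound was tested at 0, 1 and 10 µM. Viability was quantified by MTT 5 days after incubation and expressed as % viability. N=5.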

MCF-10 A = experiment: MTT assay on non-cancerous control cells; assay type: cell-based; conditions: Homo sapiens, 48 h, read-out: IC50 MCF-10 A
Method in brief: (§2)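 Non-tumour control cells were used: BJ fibroblasts in DMEM with 5% FBS, and MCF-10A in DMEM/F12 with 5% horse serum, insulin, EGF and hydrocortisone. Cells (1 x 10³ per well) adhered 24 h, then were treated 48 h with 0–140 µM compound in DMSO (0.1% vehicle control). MTT (2.5 mg/mL) was applied 1 h at 37 °C. Formazan was dissolved in DMSO, read at 540 nm and normalised to vehicle.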

Gli4 cells [2] = experiment: 3D antiproliferative assay on non-aligned nanofibers; assay type: cell-based, human; conditions: proliferation and differentiation mediums, 0.1, 1 and 10 µM, 4 days
[3] = tested on: glioblastoma stem cells (Gli4); experiment: Neurospheres formation assay; assay type: cell-based, human; conditions: proliferation medium, 0, 1 and 10 µM, 4 days
Method in brief: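 Dissociated Gli4 cells (4000 per well) were plated in proliferation medium in round-bottom ultra-low-attachment wells pre-coated with poly-HEMA; a flat-bottom format was also run. Compound in DMSO was added to final 0, 1 and 10 µM. After 4 days, spheres were dissociated, and cells were mixed 1:1 with trypan blue and counted in a Neubauer chamber.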

U373 = experiment: Antiproliferative MTT assay, 2D cell culture; assay type: cell-based; conditions: Homo sapiens, U373 MG, 48 h, read-out: IC50 U373
Method in brief: as §1

Gli4 cells [4] = experiment: 3D anti-migratory assay on aligned nanofibers; assay type: cell-based, human; conditions: 10 µM, non-cytotoxic concentration
BJ = experiment: MTT assay on non-cancerous control cells; assay type: cell-based; conditions: Homo sapiens, 48 h, read-out: IC50 BJ
Method in brief: as §2

[5] = Dissolution in culture medium during antiproliferative assay; assay type: physicochemical; conditions: 20 µM
[6] = tested on: GBM cell lines LN18 and U373; experiment: Antiproliferative evaluation in 2D cell culture, summary over both GBM lines; assay type: cell-based, human; conditions: data not shown; crystals at 20 µM
Method in brief: as §1

| Percentage degradation, Thermal (Forced stability test) | Percentage degradation, Oxidative (Forced stability test) | Percentage degradation, Acid (Forced stability test) | Percentage degradation, Basic (Forced stability test) | Percentage degradation, Luminous (Forced stability test) | Structure (SMILES) | IC50 (LN-18) | Cell viability of the NS (Gli4 cells [1]) | IC50 (MCF-10 A) | Cell proliferation of Gli4 on non-aligned nanofibers (Gli4 cells [2]) | Neurospheres formation [3] | IC50 (U373) | Reduction of migration of Gli4 cells on aligned NFS (Gli4 cells [4]) | IC50 (BJ) | Ability to dissolve into medium culture [5] | IC50 in the cells assayed [6] |
| --- | --- | --- | --- | --- | --- | --- | --- | --- | --- | --- | --- | --- | --- | --- | --- |
| 1.36% | 2.95% | 7.2% | 9.8% | 0.15% | Cc1ccc(S(=O)(=O)NC(=O)c2ccc3c(c2)[C@@H]2C=CC[C@@H]2[C@H](c2cc4c(cc2Br)OCO4)N3)cc1 [L-06, (3aS,4R,9bR)-4-(6-bromobenzo[d][1,3]dioxol-5-yl)-N-tosyl-3a,4,5,9b-tetrahydro-3 H-cyclopenta[c] quinoline-8-carboxamide] | 67.7 µM | slightly decreased cell viability | 33.8 µM | non-antiproliferative activity | inhibit neurospheres formation | 67.7 µM | ~50% | 102 µM |  |  |
|  |  |  |  |  | Brc1cc2c(cc1[C@@H]1Nc3ccccc3[C@@H]3C=CC[C@@H]31)OCO2 [G15, reference compound] |  |  |  |  | inhibit neurospheres formation |  |  |  | formed crystals | not able to reach IC50 values |
|  |  |  |  |  | Cc1cc2c(C(C)C)c(O)c(O)c(C=O)c2c(O)c1-c1c(C)cc2c(C(C)C)c(O)c(O)c(C=O)c2c1O [Gossypol, reference compound] | 25.3 µM |  |  |  |  | 33.8 µM |  |  |  |  |
| 0.75% | 0.5% | 0.65% | 13.6% | 3.5% | O=C(NS(=O)(=O)c1ccc(Cl)cc1)c1ccc2c(c1)[C@@H]1C=CC[C@@H]1[C@H](c1cc3c(cc1Br)OCO3)N2 [L-37, (3aS,4R,9bR)-4-(6-bromobenzo[d][1,3]dioxol-5-yl)-N-((4-chlorophenyl)sulfonyl)-3a,4,5,9b-tetrahydro-3 H-cyclopenta[c] quinoline-8-carboxamide] | 40.7 µM | slightly decreased cell viability | 23.9 µM | trend to decrease cell proliferation | inhibit neurospheres formation | 39.8 µM |  | 110 µM |  |  |
